Experiments:
Cricetinae gen. sp. [1] = experiment: Number of hamsters (male) with follicular cell dilation over the total number of tested at 4.56 g/kg of compound in iodinated form administered orally; 0/5; type: functional, Cricetulus griseus
Cricetinae gen. sp. [2] = experiment: Number of hamsters (male) with follicular cell mitotic figures above the control value, to that of total number of tested at 4.56 g/kg of compound in iodinated form administered orally; 0/5; type: functional, Cricetulus griseus
Cricetinae gen. sp. [3] = experiment: Number of hamsters (male) with follicular cell necrosis over the total number of tested at 4.56 g/kg of compound in iodinated form administered orally; 0/5; type: functional, Cricetulus griseus
Cricetinae gen. sp. [4] = experiment: Number of hamsters (male) with follicular cell necrosis over the total number of tested at 4.56 g/kg of compound in iodinated form administered orally; 0/3; type: functional, Cricetulus griseus
Cricetinae gen. sp. [5] = experiment: Number of hamsters (female) with follicular cell mitotic figures above the control value, to that of total number of tested at 4.56 g/kg of compound in iodinated form administered orally; 1/3; type: functional, Cricetulus griseus
Mus musculus [6] = experiment: Toxicity in mice evaluated, after a single dose of compound containing 1.14 g/kg of iodinated form administered as 10 mL/kg solution; NT=No toxicity; type: organism-based; details: in vivo, 1140 mg/kg
In short: (§1)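 Mice, 3 per dose group, received a single oral dose of the test agent as a mineral oil-in-water emulsion. Doses were 10, 20 or 40 mL/kg, about 1-, 2- and 4-fold the anticipated human dose of 114 mg I/mL. Emulsion vehicle alone at 40 mL/kg was the control. Clinical signs and mortality were checked several times on the dosing day, then daily for 7 days. Body weight was taken at 24 h and 1 week, and survivors were necropsied on day 7. Read-out was deaths over animals dosed.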

Mus musculus [7] = experiment: Mortality observed in mouse tested for murine toxicity after a single dose of compound (8.49 g/kg) containing iodinated form (4.56 g/kg) of it, administered as 40 mL/kg solution; 0/3; type: functional; in short: as §1
Cricetinae gen. sp. [8] = experiment: Number of hamsters (male) with follicular cell mitotic figures above the control value, to that of total number of tested at 4.56 g/kg of compound in iodinated form administered orally; 1/3; type: functional, Cricetulus griseus
Cricetinae gen. sp. [9] = experiment: Number of hamsters (female) with follicular cell necrosis over the total number of tested at 4.56 g/kg of compound in iodinated form administered orally; 1/6; type: functional, Cricetulus griseus
Mus musculus [10] = experiment: Toxicity in mice evaluated, after a single dose of compound containing 2.28 g/kg of iodinated form administered as 20 ml/kg solution; NT=No toxicity; type: organism-based; details: in vivo, 2280 mg/kg; in short: as §1
Cricetinae gen. sp. [11] = experiment: Number of hamsters (male) with follicular cell dilation over the total number of tested at 4.56 g/kg of compound in iodinated form administered orally; 1/3; type: functional, Cricetulus griseus
Cricetinae gen. sp. [12] = experiment: Number of hamsters (female) with follicular cell dilation over the total number of tested at 4.56 g/kg of compound in iodinated form administered orally; 1/3; type: functional, Cricetulus griseus
Cricetinae gen. sp. [13] = experiment: Number of hamsters (male) with follicular cell mitotic figures above the control value, to that of total number of tested at 4.56 g/kg of compound in iodinated form administered orally; 3/3; type: functional, Cricetulus griseus
Cricetinae gen. sp. [14] = experiment: Number of hamsters (female) with follicular cell mitotic figures above the control value, to that of total number of tested at 4.56 g/kg of compound in iodinated form administered orally; 3/3; type: functional, Cricetulus griseus
Rattus norvegicus [15] = organism: Rattus norvegicus; experiment: Percent of compound (40 uM) present in unmetabolized form in rats after incubation with microsomes for 60 min; type: functional; details: Microsome
In short: (§2)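 Substrate at 40 µM was incubated 60 min with male Sprague-Dawley rat or male golden Syrian hamster liver microsomes, in duplicate, with sampling at 0, 15, 30 and 60 min. Aliquots were zinc sulfate-quenched, propan-2-ol-extracted and run on isocratic reversed-phase C8 HPLC. Intact drug is expressed relative to 0 min control values.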

Cricetinae gen. sp. [16] = experiment: Number of hamsters (male) with follicular cell necrosis over the total number of tested at 4.56 g/kg of compound in iodinated form administered orally; 3/3; type: functional, Cricetulus griseus
Cricetulus griseus [17] = organism: Cricetulus griseus; experiment: Percent of compound (40 uM) present in unmetabolized form in hamsters after incubation with microsomes for 60 min; type: functional; details: Microsome; in short: as §2
Cricetinae gen. sp. [18] = experiment: Number of hamsters (female) with follicular cell dilation over the total number of tested at 4.56 g/kg of compound in iodinated form administered orally; 3/3; type: functional, Cricetulus griseus
Cricetinae gen. sp. [19] = experiment: Number of hamsters (female) with follicular cell necrosis over the total number of tested at 4.56 g/kg of compound in iodinated form administered orally; 0/3; type: functional, Cricetulus griseus
Rattus norvegicus [20] = organism: Rattus norvegicus; experiment: Compound (4 uM) was evaluated for the half-life period in rats after incubation with microsomes for 60 min; type: functional; details: Microsome
In short: (§3)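 Liver microsomes from male Sprague-Dawley rat, male golden Syrian hamster or human, incubated with substrate at 4 µM. Duplicate incubates were sampled at 0, 15, 30 and 60 min, quenched with saturated zinc sulfate and extracted with propan-2-ol. Samples were analysed by isocratic reversed-phase C8 HPLC (65% i-PrOH/water, 0.1% TFA). Values were normalized to the 0 min control to derive half-life (n = 2).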

Cricetinae gen. sp. [21] = experiment: Number of hamsters (male) with follicular cell dilation over the total number of tested at 4.56 g/kg of compound in iodinated form administered orally; 3/3; type: functional, Cricetulus griseus
Homo sapiens = organism: Homo sapiens; experiment: Compound (4 uM) was evaluated for the half-life period in humans after incubation with microsomes for 60 min; details: Microsome
Mus musculus [22] = experiment: Mortality observed in mouse tested for murine toxicity after a single dose of compound (7.00 g/kg) containing iodinated form (4.56 g/kg) of it, administered as 40 mL/kg solution; 0/3; type: functional; in short: as §1
Cricetulus griseus [23] = organism: Cricetulus griseus; experiment: Compound (4 uM) was evaluated for the half-life period in hamster after incubation with microsomes for 60 min; type: functional; details: Microsome; in short: as §3
Mus musculus [24] = experiment: Mortality observed in mouse tested for murine toxicity, 7 days after a single dose of compound containing 3.27g/kg of iodinated form, administered as 20 ml/kg solution; type: functional; in short: as §1
Mus musculus [25] = experiment: Mortality observed in mouse tested for murine toxicity after a single dose of compound (6.26 g/kg) containing iodinated form (1.91 g/kg) of it, administered as 10 mL/kg solution; 1/3; type: functional
Mus musculus [26] = experiment: Mortality observed in mouse tested for murine toxicity, 7 days after a single dose of compound containing 6.53 g/kg of iodinated form, administered as 40 mL/kg solution; type: functional; in short: as §1
Mus musculus [27] = experiment: Mortality observed in mouse tested for murine toxicity after a single dose of compound (2.80 g/kg) containing iodinated form (0.853 g/kg) of it, administered as 10 mL/kg solution; 1/3; type: functional
Mus musculus [28] = experiment: Mortality observed in mouse tested for murine toxicity after a single dose of compound (5.34 g/kg) containing iodinated form (1.63 g/kg) of it, administered as 10 mL/kg solution; 3/3; type: functional
Mus musculus [29] = experiment: Mortality observed in mouse tested for murine toxicity after a single dose of compound (12.5 g/kg) containing iodinated form (3.81 g/kg) of it, administered as 10 mL/kg solution; 3/3; type: functional

CC(C)CCCCCc1c(I)c(CCCCCC(C)C)c(I)c(CCCCCC(C)C)c1I
Dilation (Cricetinae gen. sp. [1]): 0 | Mitotic figures (Cricetinae gen. sp. [2]): 0 | Necrosis (Cricetinae gen. sp. [3]): 0

CCCCCCc1c(I)c(CCCCCC)c(I)c(CCCCCC)c1I
Necrosis (Cricetinae gen. sp. [4]): 0 | Mitotic figures (Cricetinae gen. sp. [5]): 0 | Toxicity (Mus musculus [6]): Not toxic | Mortality (Mus musculus [7]): 0 number of descendants/number of tested | Mitotic figures (Cricetinae gen. sp. [8]): 1 | Necrosis (Cricetinae gen. sp. [9]): 0 | Toxicity (Mus musculus [10]): Not toxic | Dilation (Cricetinae gen. sp. [11]): 1 | Dilation (Cricetinae gen. sp. [12]): 0

CCCCCCC(C)Oc1c(I)cc(I)cc1I (configuration not stated)
Mitotic figures (Cricetinae gen. sp. [13]): 3 | Mitotic figures (Cricetinae gen. sp. [14]): 3 | Intact (Rattus norvegicus [15]): 73% | Toxicity (Mus musculus [6]): Not toxic | Necrosis (Cricetinae gen. sp. [16]): 2 | Toxicity (Mus musculus [10]): Not toxic | Intact (Cricetulus griseus [17]): 73% | Dilation (Cricetinae gen. sp. [18]): 3 | Necrosis (Cricetinae gen. sp. [19]): 0 | T1/2 (Rattus norvegicus [20]): 36 min | Dilation (Cricetinae gen. sp. [21]): 3 | T1/2 (Homo sapiens): 132 min | Mortality (Mus musculus [22]): 0 number of descendants/number of tested | T1/2 (Cricetulus griseus [23]): 15 min

CCOC(=O)CCCCCCCCC(C)c1ccc(I)cc1 (configuration not stated) [IOPHENDYLATE]
Mortality (Mus musculus [24]): 100% | Mortality (Mus musculus [25]): 1 number of descendants/number of tested | Mortality (Mus musculus [26]): 100% | Mortality (Mus musculus [27]): 1 number of descendants/number of tested | Mortality (Mus musculus [28]): 3 number of descendants/number of tested | Mortality (Mus musculus [29]): 3 number of descendants/number of tested

— ChEMBL document CHEMBL1133021, “1,3,5-Trialkyl-2,4,6-triiodobenzenes: novel X-ray contrast agents for gastrointestinal imaging” (J Med Chem, 2000)
